Experiments:
[1] = target: T1, labeled rabbit muscle actin (Oryctolagus cuniculus, UniProt P68135); assay: In vitro actin polymerization assay; assay type: biochemical; conditions: 5 μM; for actin polymerization curve, RFU reached (lowest point/plateau): CTRL about 37,000 RFU
Method in brief: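 Labeled rabbit muscle actin incubated with test compound (5 μM) using a commercial polymerization kit. DMSO as negative control; latrunculin A and cytochalasin B (5 μM) as reference agents. Filament assembly followed by fluorescence (ex/em 365/410 nm) in kinetic mode for 1 h at room temperature; curves representative of three separate tests.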

[2] = target: T1, labeled rabbit muscle actin; assay: In vitro actin depolymerization assay; assay type: biochemical; conditions: 5 μM, added after 1 h polymerization
Method in brief: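 Labeled rabbit muscle actin first polymerized for 1 h under polymerization-assay conditions. Test compound (5 μM) then added, and fluorescence (ex/em 365/410 nm) monitored kinetically for another hour at room temperature. DMSO vehicle; latrunculin A and cytochalasin B (5 μM) as controls; three separate tests.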

[3] = tested on: MDA‐MB‐231 cells; assay: MTT assay; assay type: cell-based, human
Method in brief: (§1)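 Cells seeded in 48-well plates and serum-starved. They were then exposed for 72 h to test compound dissolved in DMSO over 0.1–200 μM, with viability read by MTT. IC50 calculated from concentration–response data; experiments in triplicate, reported as mean ± SD.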

[4] = tested on: MCF‐7 cells; assay: MTT assay; assay type: cell-based, human
Method in brief: as §1

[5] = tested on: MCF‐10A cells; assay: MTT assay, cytotoxicity on normal cells; assay type: cell-based, human; conditions: 72 h
Method in brief: as §1

[6] = tested on: Escherichia coli (ATCC 25922); assay: MIC determination, broth dilution; assay type: cell-based; conditions: E. coli ATCC 25922, broth dilution, 37 °C 18 h
Method in brief: (§2)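 Broth dilution per CLSI. Overnight LB cultures diluted to 4000 CFU/mL in 96-well plates, then exposed to test compound at 1, 5, 10, 20, 50 or 100 μg/mL for 18 h at 37 °C. Growth read at 600 nm against DMSO-vehicle growth control; compound-only sterility control; ampicillin as strain-sensitivity control. MIC: lowest concentration inhibiting visible growth; MBC: lowest fully bactericidal concentration. Five experiments, each in triplicate.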

[7] = tested on: Staphylococcus aureus (ATCC 23235); assay: MIC determination, broth dilution; assay type: cell-based; conditions: S. aureus ATCC 23235, broth dilution, 37 °C 18 h
Method in brief: as §2

[8] = tested on: Enterococcus faecalis (ATCC 19433); assay: MIC determination, broth dilution; assay type: cell-based; conditions: E. faecalis ATCC 19433, broth dilution, 37 °C 18 h
Method in brief: as §2

[9] = tested on: Gram‐positive and Gram‐negative bacteria (E. coli, S. aureus, E. faecalis); assay: MBC determination and ampicillin control, broth dilution, all strains; assay type: cell-based; conditions: all strains used, standard antibiotic control
Method in brief: as §2

[10] = tested on: MCF‐7 cells; assay: Immunofluorescence analysis of β‐actin; assay type: cell-based, human; conditions: MCF‐7, 24 h, IC50 value / 5 μM
[11] = target: T2, recombinant human topo I (Homo sapiens, UniProt P11387); assay: Human topoisomerase I relaxation assay; assay type: biochemical; conditions: 1 μM, supercoiled pHOT1 substrate
T2 sequence (P11387 1-765): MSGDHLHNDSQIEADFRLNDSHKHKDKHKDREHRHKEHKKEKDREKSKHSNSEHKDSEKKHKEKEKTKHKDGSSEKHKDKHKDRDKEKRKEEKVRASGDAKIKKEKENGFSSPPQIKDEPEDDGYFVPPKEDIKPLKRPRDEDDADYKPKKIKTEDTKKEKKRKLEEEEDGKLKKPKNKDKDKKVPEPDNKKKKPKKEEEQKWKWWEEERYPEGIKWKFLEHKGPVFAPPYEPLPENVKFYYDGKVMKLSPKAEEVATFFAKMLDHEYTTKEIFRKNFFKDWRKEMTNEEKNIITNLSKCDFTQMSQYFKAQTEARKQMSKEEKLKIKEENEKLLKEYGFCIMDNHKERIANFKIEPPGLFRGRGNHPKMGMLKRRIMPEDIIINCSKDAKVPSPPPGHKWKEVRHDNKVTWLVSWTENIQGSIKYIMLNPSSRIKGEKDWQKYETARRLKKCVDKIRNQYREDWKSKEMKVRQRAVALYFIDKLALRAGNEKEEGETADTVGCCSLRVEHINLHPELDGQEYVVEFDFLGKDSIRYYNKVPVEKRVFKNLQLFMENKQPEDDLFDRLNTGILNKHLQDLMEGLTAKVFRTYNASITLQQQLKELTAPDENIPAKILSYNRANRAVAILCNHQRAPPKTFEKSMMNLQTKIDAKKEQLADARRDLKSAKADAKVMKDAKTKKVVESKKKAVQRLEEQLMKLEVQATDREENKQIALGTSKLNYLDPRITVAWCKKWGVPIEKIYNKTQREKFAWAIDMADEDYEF
Method in brief: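 Supercoiled pHOT1 (0.25 μg) relaxed by 2 U recombinant human topo I, without or with test compound at 1 μM; DMSO vehicle control; relaxed-DNA marker run alongside. Products separated on 1% agarose in 1X TAE without ethidium bromide and visualized on a UV transilluminator.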

[12] = target: human topoisomerase II (Homo sapiens, UniProt P11388); assay: Human topoisomerase II decatenation assay; assay type: biochemical; conditions: kDNA substrate
Chain of human topoisomerase II (P11388 whole entry): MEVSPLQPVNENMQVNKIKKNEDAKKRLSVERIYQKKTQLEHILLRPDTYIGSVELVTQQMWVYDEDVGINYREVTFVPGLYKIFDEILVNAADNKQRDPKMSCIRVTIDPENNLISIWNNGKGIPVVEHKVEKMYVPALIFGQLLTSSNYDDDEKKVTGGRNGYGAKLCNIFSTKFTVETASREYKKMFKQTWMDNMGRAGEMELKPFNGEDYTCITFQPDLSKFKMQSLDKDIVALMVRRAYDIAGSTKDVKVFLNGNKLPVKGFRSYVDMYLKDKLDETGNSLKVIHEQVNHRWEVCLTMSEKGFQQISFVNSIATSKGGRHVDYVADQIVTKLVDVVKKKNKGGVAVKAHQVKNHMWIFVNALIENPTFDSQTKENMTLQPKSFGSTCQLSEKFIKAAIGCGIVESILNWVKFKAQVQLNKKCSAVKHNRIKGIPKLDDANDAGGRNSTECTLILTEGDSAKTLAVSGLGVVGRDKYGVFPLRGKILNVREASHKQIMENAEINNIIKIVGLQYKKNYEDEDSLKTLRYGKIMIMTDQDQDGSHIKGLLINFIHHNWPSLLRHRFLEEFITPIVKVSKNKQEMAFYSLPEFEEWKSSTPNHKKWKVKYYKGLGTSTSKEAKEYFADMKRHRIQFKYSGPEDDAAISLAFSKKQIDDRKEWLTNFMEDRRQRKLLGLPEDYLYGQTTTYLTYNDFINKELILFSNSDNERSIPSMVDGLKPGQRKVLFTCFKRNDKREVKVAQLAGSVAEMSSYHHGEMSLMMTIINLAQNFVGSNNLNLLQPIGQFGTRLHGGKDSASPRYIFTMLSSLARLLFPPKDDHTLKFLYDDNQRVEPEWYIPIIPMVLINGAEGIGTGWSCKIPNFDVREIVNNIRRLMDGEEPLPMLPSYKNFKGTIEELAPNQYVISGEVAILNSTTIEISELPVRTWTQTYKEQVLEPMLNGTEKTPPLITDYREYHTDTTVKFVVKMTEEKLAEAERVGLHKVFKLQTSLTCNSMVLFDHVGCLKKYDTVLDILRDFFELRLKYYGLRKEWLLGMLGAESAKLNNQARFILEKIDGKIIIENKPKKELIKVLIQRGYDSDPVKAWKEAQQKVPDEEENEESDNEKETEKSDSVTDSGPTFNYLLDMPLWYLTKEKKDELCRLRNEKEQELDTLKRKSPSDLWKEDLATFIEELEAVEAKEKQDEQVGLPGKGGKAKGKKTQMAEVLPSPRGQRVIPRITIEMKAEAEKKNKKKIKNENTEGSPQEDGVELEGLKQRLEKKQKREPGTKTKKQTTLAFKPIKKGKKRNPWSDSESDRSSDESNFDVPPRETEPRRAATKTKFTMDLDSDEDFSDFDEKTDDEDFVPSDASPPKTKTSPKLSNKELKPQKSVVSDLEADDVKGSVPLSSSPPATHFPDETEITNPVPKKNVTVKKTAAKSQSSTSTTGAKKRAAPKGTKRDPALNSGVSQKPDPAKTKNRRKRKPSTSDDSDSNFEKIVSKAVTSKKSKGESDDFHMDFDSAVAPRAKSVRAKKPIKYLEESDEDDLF
Method in brief: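 Decatenation of kinetoplast DNA (0.3 μg) by 3 U human topo II, with test compound at 1 or 10 μM or DMSO vehicle; linear and decatenated kDNA markers included. Gel: 1% agarose in 1X TAE with ethidium bromide (0.5 μg/ml), UV transilluminator read-out.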

[13] = tested on: MCF‐7 cells; assay: TUNEL assay; assay type: cell-based, human; conditions: MCF‐7, 24 h, at IC50 value
[14] = MCF‐10A normal mammary epithelium, MTT

Row | Compound | effect on actin polymerization [1] | actin polymerization curve, RFU reached (lowest point/plateau) [1] | effect on actin depolymerization [2] | IC50 ([3]; MDA‐MB‐231, MTT, 72 h) [µM] | IC50 ([4]; MCF‐7, MTT, 72 h) [µM] | IC50 [5, 14] [µM] | MIC [6] [µg/mL] | MIC [7] [µg/mL] | MIC [8] [µg/mL] | also measured
1 | C=C1[C@@H](C)[C@H]2[C@H](Cc3ccccc3)NC(=O)[C@]23OC(=O)/C=C/[C@H](O)CCC[C@@H](C)C/C=C/[C@H]3[C@@H]1O [CB, cytochalasin B, reference compound] | totally impeded the actin polymerization | approximately 20,000 RFU | no relevant changes in RFU | – | – | – | – | – | – | actin depolymerization curve, RFU reached ([2]; initial value 28,000 RFU): about 28,000 RFU
2 | N.N.[Cl][Pt][Cl] [Cisplatin, reference compound] | – | – | – | 28.7 ± 0.4 | 35.8 ± 0.7 | 81.3 ± 0.6 | – | – | – | –
3 | COC(Cn1ccn(C)[c]1=[Ag-2][I])c1ccccc1 (stereo not shown) [Compound 3, [N‐methyl,N’‐(2‐metoxy‐2‐phenyl)ethyl‐imidazole‐2‐ylidenesilver(I)] iodide] | – | – | – | 52.6 ± 0.3 | 31.8 ± 0.8 | > 200 | 5 | 5 | 10 | –
4 | C/C1=C/C(=O)O[C@@H]2C[C@@H](CC[C@H](C)/C=C\C=C\CC1)O[C@@](O)([C@@H]1CSC(=O)N1)C2 [Latrunculin A, reference compound] | totally impeded the actin polymerization | – | actin depolymerization has occurred | – | – | – | – | – | – | IC50 ([3]; Homo sapiens, MDA-MB-231, 72 h): 0.024 µM; IC50 ([4]; Homo sapiens, MCF7, 72 h): 0.14 µM; IC50 ([5]; Homo sapiens, MCF-10A): 0.045 µM
5 | CC1(C)S[C@@H]2[C@H](NC(=O)[C@H](N)c3ccccc3)C(=O)N2[C@H]1C(=O)O [ampicillin, Ampicillin] | – | – | – | – | – | – | – | – | – | strain sensibility to ampicillin [9]: ampicillin‐sensible
6 | [4,5‐dichloro‐[(N‐methyl‐N’(2‐hydroxy‐2‐phenyl‐ethyl)imidazole‐2‐ylidene]silver(I)] acetate [Compound 6] | inhibitory activity on the polymerization of G‐actin, higher than that of CB | approximately 13,000 RFU | able to act as a depolymerization inducer | 38.1 ± 0.8 | 13.2 ± 0.3 | > 200 | 10 | 5 | 10 | time to reach the lowest point of the polymerization curve [1]: around 12 minutes; actin cytoskeleton organization / cell morphology [10]: caused comparable disorganization of this structure; inhibition of hTopo I activity [11]: total inhibition of the enzyme activity; inhibition of hTopo II activity ([12]; 1 μM): did not produce the enzyme inhibition; inhibition of hTopo II activity ([12]; 10 μM): totally inhibit the hTopo II activity; apoptosis (green nuclear fluorescence, DNA fragmentation) [13]: induced apoptosis
